Laboratory results reported in ChEMBL document CHEMBL2169804, “Novel histone deacetylase 8 ligands without a zinc chelating group: exploring an 'upside-down' binding pose” (Bioorg Med Chem Lett, 2012).
pIC50, pKi: −log10 of the molar value. Calls of active or inactive are those of the source. The rule behind the calls is not given here.

How the values were obtained:
[1] = target: T1, Histone deacetylase 8 (Homo sapiens, UniProt Q9BY41); experiment: Inhibition of human recombinant HDAC8 using fluor de Lys as substrate preincubated for 5 mins followed by substrate addition measured after 25 mins by microplate reader analysis; conditions: for pIC50: read-out: IC50
T1 sequence (Q9BY41 whole entry): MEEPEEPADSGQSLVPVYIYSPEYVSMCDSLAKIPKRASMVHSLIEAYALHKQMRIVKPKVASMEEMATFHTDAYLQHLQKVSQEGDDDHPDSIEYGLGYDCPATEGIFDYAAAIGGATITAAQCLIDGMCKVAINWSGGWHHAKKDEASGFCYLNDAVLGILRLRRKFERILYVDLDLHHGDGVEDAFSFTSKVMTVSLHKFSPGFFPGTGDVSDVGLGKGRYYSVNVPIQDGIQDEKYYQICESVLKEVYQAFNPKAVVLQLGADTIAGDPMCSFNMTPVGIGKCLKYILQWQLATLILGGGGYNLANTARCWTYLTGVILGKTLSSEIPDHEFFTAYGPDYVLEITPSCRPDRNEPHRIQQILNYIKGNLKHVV

[2] = target: T2, Protein deacetylase HDAC6 (Homo sapiens) (UniProt Q9UBN7); experiment: Inhibition of cytoplasmic HDAC6 in human SH-SY5Y cells assessed as alpha-tubulin acetylation at 1 uM after 24 hrs by Western blot analysis; format: cell-based
T2 sequence (whole entry): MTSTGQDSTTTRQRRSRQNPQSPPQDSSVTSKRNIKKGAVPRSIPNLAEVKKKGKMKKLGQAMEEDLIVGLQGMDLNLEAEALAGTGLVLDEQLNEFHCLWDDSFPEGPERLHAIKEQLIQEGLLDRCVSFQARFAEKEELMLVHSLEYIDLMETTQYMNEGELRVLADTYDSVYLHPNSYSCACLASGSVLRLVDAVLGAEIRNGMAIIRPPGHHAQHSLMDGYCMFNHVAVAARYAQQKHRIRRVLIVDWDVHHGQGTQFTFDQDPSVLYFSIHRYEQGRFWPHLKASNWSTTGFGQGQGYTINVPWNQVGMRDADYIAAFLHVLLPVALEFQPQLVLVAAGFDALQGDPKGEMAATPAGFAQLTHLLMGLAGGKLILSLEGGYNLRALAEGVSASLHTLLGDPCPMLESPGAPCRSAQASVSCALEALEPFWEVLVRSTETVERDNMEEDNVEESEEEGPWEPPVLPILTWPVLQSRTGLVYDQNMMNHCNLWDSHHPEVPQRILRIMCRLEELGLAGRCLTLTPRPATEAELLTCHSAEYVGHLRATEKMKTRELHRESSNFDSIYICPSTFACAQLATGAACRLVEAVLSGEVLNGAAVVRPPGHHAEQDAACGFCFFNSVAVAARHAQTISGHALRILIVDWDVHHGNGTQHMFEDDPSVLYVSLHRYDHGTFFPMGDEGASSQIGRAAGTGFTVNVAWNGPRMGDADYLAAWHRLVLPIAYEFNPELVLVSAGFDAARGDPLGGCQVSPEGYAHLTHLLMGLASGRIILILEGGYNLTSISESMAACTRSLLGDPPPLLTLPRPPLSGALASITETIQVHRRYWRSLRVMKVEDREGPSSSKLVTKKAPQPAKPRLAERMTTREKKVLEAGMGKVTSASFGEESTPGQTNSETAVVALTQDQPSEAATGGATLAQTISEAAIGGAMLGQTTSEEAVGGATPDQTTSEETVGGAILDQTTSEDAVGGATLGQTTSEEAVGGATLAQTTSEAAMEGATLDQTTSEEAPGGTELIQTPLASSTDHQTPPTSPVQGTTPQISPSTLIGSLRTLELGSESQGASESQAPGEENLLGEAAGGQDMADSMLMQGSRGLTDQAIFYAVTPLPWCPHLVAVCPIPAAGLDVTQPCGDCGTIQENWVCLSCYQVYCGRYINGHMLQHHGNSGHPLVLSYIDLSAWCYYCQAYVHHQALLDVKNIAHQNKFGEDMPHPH
In short: (§1)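 SH-SY5Y cells were grown to 80% confluence in 1:1 DMEM:OPTI-MEM with 10% FBS. They were treated with vehicle or compound for 24 h at 37 °C, 5% CO2, then lysed in RIPA buffer with protease and phosphatase inhibitors. Lysate containing 20 µg protein was run by SDS-PAGE and blotted with anti-acetyl α-tubulin or anti-acetyl histone H4 (1:1000) overnight at 4 °C, with anti-GAPDH as reference. Detection was by chemiluminescence on a CCD camera.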

[3] = target: T3, Histone deacetylase 8 (Homo sapiens) (UniProt Q9BY41); experiment: Binding affinity to human recombinant HDAC8 expressed in Escherichia coli assessed as increase in enzyme biotinylation level preincubated for 3 hrs followed by denaturation measured after 60 mins by Western blot-based photoaffinity labelling method
T3 sequence (whole entry): T1 sequence (Q9BY41 whole entry)
In short: (§2)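 Probe, or probe plus competitor, preincubated 3 h at room temperature, then irradiated at 254 nm for 3 × 1 min with 1 min rests. For denaturing runs, SDS was added to 2% w/v final and held 30 min at 37 °C.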

[4] = target: T3, Histone deacetylase 8 (Homo sapiens); experiment: Binding affinity to human recombinant HDAC8 expressed in Escherichia coli assessed as enzyme biotinylation level at […] preincubated for 3 hrs followed by denaturation measured after 60 mins by Western blot-based photoaffinity labelling method in presence of 0.25 and […] SAHA
[5] = target: T4, Histone deacetylase 3 (Homo sapiens, UniProt O15379); experiment: Inhibition of human recombinant HDAC3 using Boc-Lys(Ac)-AMC as substrate preincubated for 5 mins followed by substrate addition measured after 30 mins by microplate reader analysis
[6] = target: T3, Histone deacetylase 8 (Homo sapiens); experiment: Inhibition of nuclear HDAC8 in human SH-SY5Y cells assessed as increase in histone H4 acetylation after 24 hrs by Western blot analysis; format: cell-based; in short: as §1
[7] = target: T3, Histone deacetylase 8 (Homo sapiens); experiment: Binding affinity to human recombinant HDAC8 expressed in Escherichia coli assessed as enzyme biotinylation level at 1.5 uM under non denaturating condition after 3 hrs by Western blot-based photoaffinity labelling method in presence of 37.5 and 75 uM SAHA; in short: as §2
[8] = target: T5, Histone deacetylase 1 (Homo sapiens, UniProt Q13547); experiment: Inhibition of nuclear HDAC1 in human SH-SY5Y cells assessed as increase in histone H4 acetylation after 24 hrs by Western blot analysis; format: cell-based; in short: as §1
[9] = target: T4, Histone deacetylase 3; experiment: Inhibition of nuclear HDAC3 in human SH-SY5Y cells assessed as increase in histone H4 acetylation after 24 hrs by Western blot analysis; format: cell-based; in short: as §1
[10] = target: T2, Protein deacetylase HDAC6 (Homo sapiens); experiment: Inhibition of cytoplasmic HDAC6 in human SH-SY5Y cells assessed as alpha-tubulin acetylation at 31.25 to 125 uM after 24 hrs by Western blot analysis; format: cell-based; in short: as §1
[11] = target: T3, Histone deacetylase 8 (Homo sapiens); experiment: Binding affinity to human recombinant HDAC8 expressed in Escherichia coli assessed as enzyme biotinylation level at 1.5 uM under non denaturating condition after 3 hrs by Western blot-based photoaffinity labelling method in presence of 37.5 and 75 uM PCI34051; in short: as §2
[12] = target: T3, Histone deacetylase 8 (Homo sapiens); experiment: Binding affinity to human recombinant HDAC8 expressed in Escherichia coli assessed as enzyme biotinylation level at 5 uM preincubated for 3 hrs followed by denaturation measured after 60 mins by Western blot-based photoaffinity labelling method in presence of 250 uM 7-[4-(3,5-Dimethyl-benzyloxy)phenylcarbamoyl]heptanoic acid methyl ester; in short: as §2
[13] = target: T3, Histone deacetylase 8 (Homo sapiens); experiment: Binding affinity to human recombinant HDAC8 expressed in Escherichia coli assessed as enzyme biotinylation level at 1.5 uM under non denaturating condition after 3 hrs by Western blot-based photoaffinity labelling method in presence of 7-[4-(3,5-Dimethyl-benzyloxy)phenylcarbamoyl]heptanoic acid methyl ester; in short: as §2
[14] = target: T6, Histone deacetylase 2 (Homo sapiens, UniProt Q92769); experiment: Inhibition of nuclear HDAC2 in human SH-SY5Y cells assessed as increase in histone H4 acetylation after 24 hrs by Western blot analysis; format: cell-based; in short: as §1
[15] = target: T5, Histone deacetylase 1; experiment: Inhibition of human recombinant HDAC1 using Boc-Lys(Ac)-AMC as substrate preincubated for 5 mins followed by substrate addition measured after 30 mins by microplate reader analysis
[16] = target: T6, Histone deacetylase 2; experiment: Inhibition of human recombinant HDAC2 using Boc-Lys(Ac)-AMC as substrate preincubated for 5 mins followed by substrate addition measured after 30 mins by microplate reader analysis
[17] = target: T3, Histone deacetylase 8 (Homo sapiens); experiment: Binding affinity to human recombinant HDAC8 expressed in Escherichia coli assessed as enzyme biotinylation level at 1.5 uM under non denaturating condition after 3 hrs by Western blot-based photoaffinity labelling method in presence of 37.5 and 75 uM TSA; in short: as §2
[18] = target: T4, Histone deacetylase 3; experiment: Inhibition of human recombinant HDAC3 using Boc-Lys(Ac)-AMC as substrate at 66 uM preincubated for 5 mins followed by substrate addition measured after 30 mins by microplate reader analysis
[19] = target: T3, Histone deacetylase 8 (Homo sapiens); experiment: Binding affinity to human recombinant HDAC8 expressed in Escherichia coli assessed as increase in enzyme biotinylation level at […] under non denaturating condition after 3 hrs by Western blot-based photoaffinity labelling method
[20] = target: T3, Histone deacetylase 8 (Homo sapiens); experiment: Binding affinity to human recombinant HDAC8 expressed in Escherichia coli assessed as enzyme biotinylation level at 5 uM preincubated for 3 hrs followed by denaturation measured after 60 mins by Western blot-based photoaffinity labelling method in presence of 250 uM TSA; in short: as §2
[21] = target: T3, Histone deacetylase 8 (Homo sapiens); experiment: Binding affinity to human recombinant HDAC8 expressed in Escherichia coli assessed as increase in enzyme biotinylation level at […] preincubated for 3 hrs followed by denaturation measured after 60 mins by Western blot-based photoaffinity labelling method
[22] = target: T3, Histone deacetylase 8 (Homo sapiens); experiment: Binding affinity to human recombinant HDAC8 expressed in Escherichia coli assessed as increase in enzyme biotinylation level at 5 uM preincubated for 3 hrs followed by denaturation measured after 60 mins by Western blot-based photoaffinity labelling method in presence of 5 uM SAHA; in short: as §2
[23] = target: T3, Histone deacetylase 8 (Homo sapiens); experiment: Binding affinity to human recombinant HDAC8 expressed in Escherichia coli assessed as enzyme biotinylation level at 5 uM preincubated for 3 hrs followed by denaturation measured after 60 mins by Western blot-based photoaffinity labelling method in presence of 250 uM PCI34051; in short: as §2
[24] = target: T3, Histone deacetylase 8 (Homo sapiens); experiment: Binding affinity to human recombinant HDAC8 expressed in Escherichia coli assessed as enzyme biotinylation level at 5 uM preincubated for 3 hrs followed by denaturation measured after 60 mins by Western blot-based photoaffinity labelling method in presence of 250 uM SAHA; in short: as §2
[25] = target: T3, Histone deacetylase 8 (Homo sapiens); experiment: Inhibition of human recombinant HDAC8 using fluor de Lys as substrate assessed as residual activity at 66 uM preincubated for 5 mins followed by substrate addition measured after 25 mins by microplate reader analysis

T5 sequence (Q13547 whole entry): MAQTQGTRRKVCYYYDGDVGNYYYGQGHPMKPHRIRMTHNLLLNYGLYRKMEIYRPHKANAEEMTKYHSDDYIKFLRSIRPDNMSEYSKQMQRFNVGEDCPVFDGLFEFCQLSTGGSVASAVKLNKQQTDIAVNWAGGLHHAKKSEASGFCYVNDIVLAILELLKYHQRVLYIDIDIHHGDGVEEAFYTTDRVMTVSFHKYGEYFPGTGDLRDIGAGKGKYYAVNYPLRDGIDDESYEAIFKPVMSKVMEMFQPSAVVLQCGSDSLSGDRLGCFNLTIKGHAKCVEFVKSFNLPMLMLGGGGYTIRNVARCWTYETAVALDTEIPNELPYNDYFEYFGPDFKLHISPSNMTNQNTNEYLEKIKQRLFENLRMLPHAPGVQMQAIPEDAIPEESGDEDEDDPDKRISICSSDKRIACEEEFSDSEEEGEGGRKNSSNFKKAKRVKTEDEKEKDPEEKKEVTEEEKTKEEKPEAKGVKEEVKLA
T4 sequence (O15379 whole entry): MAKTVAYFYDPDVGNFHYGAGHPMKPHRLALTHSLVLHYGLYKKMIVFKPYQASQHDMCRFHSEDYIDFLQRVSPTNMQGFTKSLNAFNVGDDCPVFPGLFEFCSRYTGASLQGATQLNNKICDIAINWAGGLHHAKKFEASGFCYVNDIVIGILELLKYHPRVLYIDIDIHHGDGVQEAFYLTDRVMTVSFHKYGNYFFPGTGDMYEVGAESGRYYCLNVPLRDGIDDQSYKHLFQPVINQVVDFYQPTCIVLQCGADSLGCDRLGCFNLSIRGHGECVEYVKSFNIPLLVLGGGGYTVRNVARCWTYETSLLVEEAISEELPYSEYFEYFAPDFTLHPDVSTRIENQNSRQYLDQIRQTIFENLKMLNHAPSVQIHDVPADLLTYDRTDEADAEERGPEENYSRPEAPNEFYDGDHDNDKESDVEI
T6 sequence (Q92769 whole entry): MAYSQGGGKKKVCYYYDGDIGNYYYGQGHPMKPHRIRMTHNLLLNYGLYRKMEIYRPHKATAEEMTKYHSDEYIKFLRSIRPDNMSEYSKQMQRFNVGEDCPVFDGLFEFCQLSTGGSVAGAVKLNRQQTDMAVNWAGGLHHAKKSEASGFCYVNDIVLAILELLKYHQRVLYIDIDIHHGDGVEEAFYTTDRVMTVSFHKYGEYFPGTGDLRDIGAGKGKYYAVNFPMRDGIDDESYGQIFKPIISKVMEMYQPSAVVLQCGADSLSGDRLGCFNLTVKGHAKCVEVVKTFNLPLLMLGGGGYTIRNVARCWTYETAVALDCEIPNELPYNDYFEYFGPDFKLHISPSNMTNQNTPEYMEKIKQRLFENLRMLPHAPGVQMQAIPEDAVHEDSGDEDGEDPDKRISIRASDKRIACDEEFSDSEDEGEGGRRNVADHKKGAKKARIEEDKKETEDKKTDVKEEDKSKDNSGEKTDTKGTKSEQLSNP

CCCCCCCC(=O)Nc1ccc(OCc2cc(C)cc(C)c2)cc1
IC50 [1]: Not Active

O=C(NO)c1ccc(Cn2c3ccccc3c3ccccc32)cc1
inhibition [2]: Active

[N-]=[N+]=NCc1cc(COc2ccc(NC(=O)CCCCCCC(=O)NO)cc2)cc(N=[N+]=[N-])c1
Activity [3]: Dose-dependent effect | Activity [4]: inactive | pKi [5]: 6.13

COc1cc(COc2ccc(NC(=O)CCCCCCC(=O)OCc3ccc(CN=[N+]=[N-])cc3)cc2)cc(N=[N+]=[N-])c1
inhibition [6]: Dose-dependent effect | pIC50 [1]: 4.55 | Activity [7]: inactive | inhibition [8]: Dose-dependent effect | inhibition [9]: Dose-dependent effect | inhibition [10]: inactive | Activity [11]: inactive | Activity [12]: inactive | Activity [13]: inactive | inhibition [14]: Dose-dependent effect | pIC50 [15]: 4.07 | pIC50 [16]: 4.10 | Activity [17]: inactive | inhibition [18]: inactive

COC(=O)CCCCCCC(=O)Nc1ccc(OCc2cc(C)cc(C)c2)cc1
pIC50 [1]: 4.32

CC(C)(C)OC(=O)CCCCCCC(=O)Nc1ccc(OCc2cc(CN=[N+]=[N-])cc(N=[N+]=[N-])c2)cc1
pIC50 [1]: 4.37

[N-]=[N+]=NCc1cc(Cn2cc(NC(=O)CCCCCCC(=O)NO)cn2)cc(N=[N+]=[N-])c1
pKi [5]: 7.19

COC(=O)CCCCCCC(=O)Nc1ccc(OCc2cc(CN=[N+]=[N-])cc(N=[N+]=[N-])c2)cc1
pIC50 [1]: 4.43 | Activity [19]: Active | Activity [20]: inactive | Activity [21]: Active | Activity [3]: Dose-dependent effect | Activity [12]: inactive | Activity [22]: Active | Activity [23]: inactive | Activity [24]: inactive

[N-]=[N+]=NCc1cc(N=[N+]=[N-])cc(C(=O)Nc2ccc(-c3cc(C(=O)NCCCCCCC(=O)NO)no3)cc2)c1
pKi [5]: 7.64

COC(=O)CCCCCCC(=O)Nc1ccc(OCc2ccccc2)cc1
IC50 [1]: Not Active | Activity [25]: > 50%

COC(=O)CCCCCCNC(=O)c1cc(-c2ccc(NC(=O)c3cc(CN=[N+]=[N-])cc(N=[N+]=[N-])c3)cc2)on1
pIC50 [1]: 4.33

COc1cc(COc2ccc(NC(=O)CCCCCCC(=O)OCCN=[N+]=[N-])cc2)cc(N=[N+]=[N-])c1
pIC50 [1]: 4.17 | Activity [3]: Dose-dependent effect | pIC50 [15]: 3.95 | pIC50 [16]: 4.14 | inhibition [18]: inactive

Cc1cc(C)cc(COc2ccc(NC(=O)CCCCCCC(=O)OC(C)(C)C)cc2)c1
pIC50 [1]: 4.27

COC(=O)CCCCCCC(=O)Nc1cnn(Cc2cc(CN=[N+]=[N-])cc(N=[N+]=[N-])c2)c1
pIC50 [1]: 4.44
